Data set [1] relates to Rattus norvegicus. Nature of the data set: Mean Chlorine excretion in rats when compound administered at 160 mg/kg po and vehicle dosed at 594.07 umol/kg. On the set-up: dose 160 mg/kg, route oral. Conditions: in vivo. The data set is classed as ADME, organism-based. The procedure, abridged:
(§1)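 Male Sprague-Dawley rats (HC/CFY, 175-200 g), no food or water for 18 h before and during the test. Single gavage dose (2.5-160 mg/kg; vehicle 1% carboxymethyl cellulose/0.1% Tween 80, 0.5 mL/100 g bw), then distilled water 2.5 mL/100 g bw po. Individual metabolic cages, 6 h urine. K+ by flame photometry, Cl- colorimetric, as mequiv/6 h/kg bw; unpaired Student t-test vs control.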

Data set [2] has as its system Rattus norvegicus. Nature of the data set: Mean sodium excretion in rats when compound administered at 20 mg/kg po and vehicle dosed at 74.26 umol/kg. The data set is classed as ADME, organism-based. On the set-up: dose 20 mg/kg, route oral. To be noted: in vivo. The procedure, abridged:
(§2)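 Male Sprague-Dawley rats (HC/CFY, 175-200 g) fasted and water-deprived 18 h before and during the test. Dosed by gavage at 2.5-160 mg/kg in 1% carboxymethyl cellulose/0.1% Tween 80, 0.5 mL/100 g bw. Immediately hydrated with water (2.5 mL/100 g bw, po). Urine collected 6 h in metabolic cages; Na+ and K+ by flame photometry; mean mequiv/6 h/kg bw; nonpaired Student t-test.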

The test system of data set [3] is Rattus norvegicus. Description: Mean sodium excretion in rats when compound administered at 5 mg/kg po and vehicle dosed at 18.56 umol/kg. Conditions: in vivo. On the set-up: dose 5 mg/kg, route oral. The class given is ADME, organism-based. The procedure, abridged: as §2
Data set [4] concerns Rattus norvegicus. Description: Urinary sodium 6 hr after the compound was administered 100 mg/kg po in rat. The data set is classed as ADME, organism-based, Urine. On the set-up: dose 100 mg/kg, route oral. Conditions: in vivo. The procedure, abridged:
(§3)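 Onset and duration study in fasted, water-loaded male Sprague-Dawley rats housed two per metabolic cage, six pairs per group. Single oral dose given, then water 2.5 mL/100 g po. Urine volume and sodium (flame photometry) measured over 0-1, 1-2, 2-3, 3-4 and 4-6 h intervals. Mean values compared with vehicle by Student t-test.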

Data set [5] concerns Rattus norvegicus. Nature of the data set: Mean Chlorine excretion in rats when compound administered at 5 mg/kg po and vehicle dosed at 18.56 umol/kg. The data set is classed as ADME, organism-based. Also on record: dose 5 mg/kg, route oral. To be noted: in vivo. The procedure, abridged:
as §1

The test system of data set [6] is Rattus norvegicus. Nature of the data set: Urinary sodium 3h after the compound was administered 100 mg/kg po in rat. The data set is classed as ADME, organism-based, Urine. On the set-up: dose 100 mg/kg, route oral. To be noted: in vivo. In a few lines: as §3
The test system of data set [7] is Rattus norvegicus. Nature of the data set: Mean potassium excretion in rats when compound administered at 10 mg/kg po and vehicle dosed at 37.13 umol/kg. The class given is ADME, organism-based. On the set-up: dose 10 mg/kg, route oral. To be noted: in vivo. The procedure, abridged: as §1
Data set [8] concerns Rattus norvegicus. Description: Mean urinary output in rats when compound administered at 2.5 mg/kg po and vehicle dosed at 9.28 umol/kg. The data set is classed as ADME, organism-based, Urine. On the set-up: dose 2.5 mg/kg, route oral. Conditions: in vivo. The procedure, abridged: (§4)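 Water-loaded male Sprague-Dawley rats (HC/CFY, 175-200 g) fasted and without water for 18 h. Oral gavage of 2.5-160 mg/kg in 1% CMC with 0.1% Tween 80, then distilled water 2.5 mL/100 g po. Urine collected 6 h in metabolic cages, mean output in mL/6 h/kg bw. Unpaired Student t-test against vehicle; dose-response by linear regression.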

For data set [9], the species on record is Rattus norvegicus. Nature of the data set: Mean urinary output in rats (Control/Drug treatment value); value 24.2/47.6. To be noted: in vivo. The class given is ADME, organism-based, Urine. The procedure, abridged: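 Water-loaded male Sprague-Dawley rats (HC/CFY, 175-200 g), eight per group, deprived of food and water 18 h. Single oral gavage of 20-25 mg/kg (some 10 mg/kg) in 1% CMC/0.1% Tween 80, then distilled water 2.5 mL/100 g bw po. Cumulative urine over 6 h in metabolic cages; mean mL/6 h/kg bw vs vehicle group.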

The test system of data set [10] is Rattus norvegicus. Nature of the data set: Volume of urine 2 hr after the compound was administered 100 mg/kg po in rat. The class given is ADME, organism-based. Also on record: dose 100 mg/kg, route oral. Conditions: in vivo. In a few lines: (§5)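 Onset/duration protocol: male Sprague-Dawley rats (HC/CFY, 175-200 g), food and water withdrawn for 18 h before and during the test. Single gavage dose in 1% carboxymethyl cellulose/0.1% Tween 80 (0.5 mL/100 g bw), then distilled water load (2.5 mL/100 g bw po). Two rats per metabolic cage, six pairs per group. Urine collected at 0-1, 1-2, 2-3, 3-4 and 4-6 h; Na+ by flame photometry. Vehicle controls; nonpaired Student t-test.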

In data set [11] the test system is Rattus norvegicus. Nature of the data set: Mean urinary output in rats when compound administered at 80 mg/kg po and vehicle dosed at 297.03 umol/kg. The data set is classed as ADME, organism-based, Urine. Also on record: dose 80 mg/kg, route oral. Conditions: in vivo. In a few lines: as §4
Data set [12] relates to Rattus norvegicus. Description: Mean potassium excretion in rats when compound administered at 160 mg/kg po and vehicle dosed at 594.07 umol/kg. The class given is ADME, organism-based. Also on record: dose 160 mg/kg, route oral. Conditions: in vivo. The procedure, abridged: as §1
Data set [13] relates to Rattus norvegicus. Description: Volume of urine 1 hr after the compound was administered 100 mg/kg po in rat. The class given is ADME, organism-based. On the set-up: dose 100 mg/kg, route oral. Conditions: in vivo. In a few lines: as §5
The test system of data set [14] is Rattus norvegicus. Nature of the data set: Post dosing time interval of maximum activity. The class given is functional. The procedure, abridged: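 Interval of peak activity taken from timed urine collections (0-1, 1-2, 2-3, 3-4, 4-6 h) after a single oral dose in water-loaded fasted rats, […]. Urine volume and Na+ excretion followed over time.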

The test system of data set [15] is Rattus norvegicus. Description: Mean potassium excretion in rats when compound administered at 40 mg/kg po and vehicle dosed at 148.52 umol/kg. The data set is classed as ADME, organism-based. Also on record: dose 40 mg/kg, route oral. Conditions: in vivo. The procedure, abridged: as §1
Data set [16] has as its system Rattus norvegicus. Description: Mean Chlorine excretion in rats when compound administered at 40 mg/kg po and vehicle dosed at 148.52 umol/kg. The class given is ADME, organism-based. On the set-up: dose 40 mg/kg, route oral. Conditions: in vivo. The procedure, abridged: as §1

Molecules are shown by their SMILES.

Consider `CCc1nc2c(nc1C)C(N)=NS(=O)(=O)N2CC`, for which the Cl- was 9.28 m equiv 6hr-1 kg-1 (body weight)-1 in the data set with Rattus norvegicus [1], 1.83 m equiv 6hr-1 kg-1 (body weight)-1 in the data set on Rattus norvegicus [5] and 6.37 m equiv 6hr-1 kg-1 (body weight)-1 with Rattus norvegicus [16]. For the same compound, the Na in the data set with Rattus norvegicus [2] is 1.7 m equiv 6hr-1 kg-1 (body weight)-1; in the data set with Rattus norvegicus [3], 0.8 m equiv 6hr-1 kg-1 (body weight)-1. In addition, the “Urinary Na+” value came to 0.16 m equiv in the data set with Rattus norvegicus [4] and 0.56 m equiv with Rattus norvegicus [6]. Moreover, the results for the K with Rattus norvegicus [7], in the data set on Rattus norvegicus [12] and with Rattus norvegicus [15] were 0.72 m equiv 6hr-1 kg-1 (body weight)-1, 2.35 m equiv 6hr-1 kg-1 (body weight)-1 and 1.25 m equiv 6hr-1 kg-1 (body weight)-1, respectively. Also, the V in the data set with Rattus norvegicus [8] is 20.52 ml 6hr-1 (kg of body weight)-1; in the data set filed under Rattus norvegicus [9], 2; with Rattus norvegicus [11], 62.99 ml 6hr-1 (kg of body weight)-1. Besides, the Urine volume is 8.7 mL in the data set with Rattus norvegicus [10] and 1.84 mL in the data set with Rattus norvegicus [13]. In the data set with Rattus norvegicus [14], this compound showed a Time of 2 h.

For the origin of these results see ChEMBL document CHEMBL1125330, “N-substituted pyrazino[2,3-c][1,2,6]thiadiazine 2,2-dioxides. A new class of diuretics” (J Med Chem, 1992).
